Experimental data from different studies.
Each line is one published result; the experiments were not run side by side.
SULT1E1: Sulfotransferase 1E1 (SULT1E1, Homo sapiens, UniProt P49888)
Stromelysin-2: Stromelysin-2 (Homo sapiens, UniProt P09238)
FAP: Prolyl endopeptidase FAP (FAP, Homo sapiens, UniProt Q12884)
CDK1 with cyclin B: Cyclin-dependent kinase 1, with cyclin B (CDK1, Homo sapiens, UniProt P06493)
PSMB6: Proteasome subunit beta type-6 (PSMB6, Homo sapiens, UniProt P28072)

Structure (SMILES) | target | assay | setting | measurement | result
Oc1c(Br)cc(Br)cc1Oc1ccc(Br)cc1Br | SULT1E1 | enzyme activity, substrate | – | Km | 8.87 µM
COc1ccc(S(=O)(=O)N(CC(=O)NO)CC(C)C)cc1 | Stromelysin-2 | enzyme activity, inhibitor | 10 µM | inhibition | 91%
Nc1ncc(-c2nc(N3CCOCC3)nc(N3CCOCC3)n2)c(C(F)F)n1 | 5'-AMP-activated protein kinase catalytic subunit alpha-2 (PRKAA2, Homo sapiens, UniProt P54646) | cell-free assay, competition with immobilised ligand | 10 µM | remaining binding | 91%
N=C(N)c1ccc2cc(OC(=O)c3ccc(N=C(N)N)cc3)ccc2c1 | FAP | enzyme activity, inhibitor | 10 µM | inhibition | 25%
C#Cc1n[nH]c2c(-c3cn(C(C)c4ccccn4)c(=O)[nH]c3=O)cc(F)cc12 (stereo not shown) | CDK1 with cyclin B | enzyme activity, inhibitor | 1 µM | inhibition | 6.8%
CCOC(=O)c1ccc(OC(=O)CCCCCNC(=N)N)cc1 | FAP | enzyme activity, inhibitor | 10 µM | inhibition | 29%
COc1ncccc1-c1cnn2ccc(N3CCN(C(=O)OC(C)C)CC3)nc12 | Ankyrin repeat and protein kinase domain-containing protein 1 (ANKK1, Homo sapiens, UniProt Q8NFD2) | binding, competition with immobilised ligand | 1 µM | remaining binding | 13%
Cn1cc(-c2cc(F)cc(N3CCn4c(cc5c4CCCC5)C3=O)c2CO)cc(Nc2ccc(N3CCN(C4COC4)CC3)cn2)c1=O | CDK1 with cyclin B | enzyme activity, inhibitor | 0.1 µM | inhibition | 8%
Cc1nn(C)cc1-c1nc2c(N3CCN(Cc4ccc(Cl)cc4)CC3)c(Cl)cnc2[nH]1 | Bone morphogenetic protein receptor type-2 (BMPR2, Homo sapiens, UniProt Q13873) | binding, competition with immobilised ligand | 1 µM | remaining binding | 100%
COc1cc(Br)cc(Br)c1Oc1cc(Br)cc(Br)c1O | SULT1E1 | enzyme activity, substrate | – | Km | 1.09 µM
N#C[C@@H]1CC(F)(F)CN1C(=O)CNC(=O)c1ccnc2ccccc12 | FAP | enzyme activity, inhibitor | 10 nM | inhibition | 35%
Cc1cc(-c2nsc(=O)o2)c(S(C)(=O)=O)s1 | PSMB6 | enzyme activity, inhibitor | – | kinact/KI | 1.4 M⁻¹ s⁻¹
CN(C)C(=O)COC(=O)Cc1ccc(OC(=O)c2ccc(NC(=N)N)cc2)cc1 | Stromelysin-2 | enzyme activity, inhibitor | 10 µM | inhibition | 29%
Cn1cc(-c2cccc(N3CCc4c(sc5c4CC(C)(C)C5)C3=O)c2CO)cc(Nc2ccncn2)c1=O | Serine/threonine-protein kinase Sgk2 (SGK2, Homo sapiens, UniProt Q9HBY8) | enzyme activity, inhibitor | 1 µM | inhibition | 3%
CSc1sc(C)cc1-c1nsc(=O)o1 | PSMB6 | enzyme activity, inhibitor | – | kinact/KI | 0.03 M⁻¹ s⁻¹
C#Cc1n[nH]c2c(-c3cn([C@@H](C)c4ccccc4)c(=O)[nH]c3=O)cc(F)cc12 | Cyclin-dependent kinase 9, with cyclin T1 (CDK9, Homo sapiens, UniProt P50750) | enzyme activity, inhibitor | 0.1 µM | inhibition | -1.8%
